Measured values from ChEMBL document CHEMBL1177787, “In vitro and in vivo antimalarial evaluation of semi-synthetic derivatives of gomphostenin” (Bioorg Med Chem Lett, 2010).

Legend:
Plasmodium falciparum [1] = experiment: Antiplasmodial activity against chloroquine-resistant Plasmodium falciparum RKL9 after 24 hrs by Giemsa staining; format: functional, organism-based; conditions: RKL9, 24 h
Outline: (§1)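 Parasites grown in human B(+) erythrocytes in RPMI-1640 with 25 mM HEPES, 10% human AB(+) serum, 0.2% sodium bicarbonate, 5% CO2. Ring-stage cultures synchronized, parasitemia set to 1–1.5% with fresh RBC. Twofold serial dilutions (ethanol stock, final ethanol ≤0.5%), duplicate wells, 37 °C for 24 h. Giemsa smears: schizonts per 100 asexual parasites; inhibition = (1 − Nt/Nc) × 100; IC50 derived.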

Plasmodium falciparum [2] = experiment: Antiplasmodial activity against chloroquine-sensitive Plasmodium falciparum MRC2 infected in human erythrocytes after 24 hrs by Giemsa staining; format: functional, organism-based; conditions: MRC2, 24 h; outline: as §1
Plasmodium berghei [3] = experiment: Antimalarial activity against chloroquine-sensitive Plasmodium berghei ANKA infected in Swiss mice (Mus musculus) assessed as suppression of parasitaemia at 100 mg/kg, perorally for 4 days measured on day 5 relative to control; format: functional; conditions: route oral
Outline: (§2)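 Four-day suppressive test: Swiss albino mice inoculated i.p. on day 0 with 0.2 ml infected blood carrying about 1 × 10⁷ P. berghei ANKA parasitized RBC. Compounds suspended in saline with 0.5% Tween-80 and given orally from shortly after inoculation, day 0–3. Groups of five mice; the vehicle group was the negative control. Tail-blood thin films were read on day 4 (fifth day), counting parasitized cells per 600 erythrocytes.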

Plasmodium berghei [4] = experiment: Antimalarial activity against chloroquine-sensitive Plasmodium berghei ANKA infected in Swiss mice (Mus musculus) assessed as parasitaemia at 150 mg/kg, perorally for 4 days measured on day 5; format: functional; conditions: route oral; outline: as §2
Plasmodium berghei [5] = experiment: Antimalarial activity against chloroquine-sensitive Plasmodium berghei ANKA infected in Swiss mice (Mus musculus) assessed as parasitaemia at 50 mg/kg, perorally for 4 days measured on day 5; format: functional; conditions: route oral; outline: as §2
Plasmodium berghei [6] = experiment: Antimalarial activity against chloroquine-sensitive Plasmodium berghei ANKA infected in Swiss mice (Mus musculus) assessed as suppression of parasitaemia at 50 mg/kg, perorally for 4 days measured on day 5 relative to control; format: functional; conditions: route oral; outline: as §2
Plasmodium berghei [7] = experiment: Antimalarial activity against chloroquine-sensitive Plasmodium berghei ANKA infected in Swiss mice (Mus musculus) assessed as suppression of parasitaemia at 150 mg/kg, perorally for 4 days measured on day 5 relative to control; format: functional; conditions: route oral; outline: as §2
Plasmodium berghei [8] = experiment: Antimalarial activity against chloroquine-sensitive Plasmodium berghei ANKA infected in Swiss mice (Mus musculus) assessed as parasitaemia at 100 mg/kg, perorally for 4 days measured on day 5; format: functional; conditions: route oral; outline: as §2
Plasmodium berghei [9] = experiment: Antimalarial activity against chloroquine-sensitive Plasmodium berghei ANKA infected in Swiss mice (Mus musculus) assessed as suppression of parasitaemia at 5 mg/kg, perorally for 4 days measured on day 5 relative to control; format: functional; conditions: route oral; outline: as §2
Plasmodium berghei [10] = experiment: Antimalarial activity against chloroquine-sensitive Plasmodium berghei ANKA infected in Swiss mice (Mus musculus) assessed as parasitaemia at 5 mg/kg, perorally for 4 days measured on day 5; format: functional; conditions: route oral; outline: as §2

COC[C@@H]1CC[C@]2(C)C(C)=CC(=O)C[C@H]2[C@]1(C)CCC1=CCOC1=O
IC50 (Plasmodium falciparum [1]): 88.9 µM | IC50 (Plasmodium falciparum [2]): 94.4 µM

CC1=CC(=O)C[C@H]2[C@](C)(CCC3=CCOC3=O)[C@H](COC(=O)OCc3ccccc3)CC[C@]12C
IC50 (Plasmodium falciparum [1]): 43.9 µM | IC50 (Plasmodium falciparum [2]): 42.2 µM

CC1=CC(=O)C[C@H]2[C@](C)(CCC3=CCOC3=O)[C@H](COCc3ccc(F)cc3)CC[C@]12C
inhibition in vivo at 100 mg/kg (Plasmodium berghei [3]): 33.2% | Activity (Plasmodium berghei [4]): 10.3% | IC50 (Plasmodium falciparum [1]): 8.1 µM | Activity (Plasmodium berghei [5]): 26.4% | inhibition in vivo at 50 mg/kg (Plasmodium berghei [6]): 21.7% | inhibition in vivo at 150 mg/kg (Plasmodium berghei [7]): 69.4% | IC50 (Plasmodium falciparum [2]): 8.3 µM | Activity (Plasmodium berghei [8]): 22.3%

CC1=CC(=O)C[C@H]2[C@](C)(CCC3=CCOC3=O)[C@H](COCc3ccc(C(F)(F)F)cc3)CC[C@]12C
inhibition in vivo at 100 mg/kg (Plasmodium berghei [3]): 63.2% | Activity (Plasmodium berghei [4]): 11.5% | IC50 (Plasmodium falciparum [1]): 4.4 µM | Activity (Plasmodium berghei [5]): 17.5% | inhibition in vivo at 50 mg/kg (Plasmodium berghei [6]): 48.4% | inhibition in vivo at 150 mg/kg (Plasmodium berghei [7]): 65.9% | IC50 (Plasmodium falciparum [2]): 4.8 µM | Activity (Plasmodium berghei [8]): 12.4%

CC1=CC(=O)C[C@H]2[C@](C)(CCC3=CCOC3=O)[C@H](COC(=O)C(C)(C)C)CC[C@]12C
IC50 (Plasmodium falciparum [1]): 84.9 µM | IC50 (Plasmodium falciparum [2]): 78.5 µM

CC1=CC(=O)C[C@H]2[C@](C)(CCC3=CCOC3=O)[C@H](COS(C)(=O)=O)CC[C@]12C
IC50 (Plasmodium falciparum [1]): 73.3 µM | IC50 (Plasmodium falciparum [2]): 69.9 µM

COc1ccc(COC(=O)OC[C@@H]2CC[C@]3(C)C(C)=CC(=O)C[C@H]3[C@]2(C)CCC2=CCOC2=O)cc1
IC50 (Plasmodium falciparum [1]): 47.7 µM | IC50 (Plasmodium falciparum [2]): 37.6 µM

CCN(CC)CCCC(C)Nc1ccnc2cc(Cl)ccc12.O=P(O)(O)O.O=P(O)(O)O (configuration not stated) [CHLOROQUINE PHOSPHATE]
inhibition in vivo at 5 mg/kg (Plasmodium berghei [9]): 96.8% | Activity (Plasmodium berghei [10]): 1.07%

CC1=CC(=O)C[C@H]2[C@](C)(CCC3=CCOC3=O)[C@H](COS(=O)(=O)c3ccc(C)cc3)CC[C@]12C
IC50 (Plasmodium falciparum [1]): 45.8 µM | IC50 (Plasmodium falciparum [2]): 26.1 µM

CC1=CC(=O)C[C@H]2[C@](C)(CCC3=CCOC3=O)[C@H](COCc3ccc(Cl)cc3)CC[C@]12C
IC50 (Plasmodium falciparum [1]): 18.8 µM | IC50 (Plasmodium falciparum [2]): 14 µM
